Source: ChEMBL document CHEMBL1165950, “Design and synthesis of new potent anticancer pyrazoles with high FLT3 kinase inhibitory selectivity” (Bioorg Med Chem, 2010)

How the values were obtained:
Format in all cases: functional
786-0 [1] = test: Cytotoxicity against human 786-0 cells assessed as cell growth at 100 nM after 48 hrs by sulforhodamine B assay; conditions: 786-0, 48 h, read-out: Activity
Method in brief: (§1)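 NCI-60 five-dose screen. Cells were grown in RPMI 1640 with 5% FBS and 2 mM L-glutamine, plated at 5000–40,000 cells/well and preincubated for 24 h. Time-zero plates were TCA-fixed. DMSO-solubilized drug was added at five concentrations (10-fold or ½-log serial dilutions) for 48 h at 37 °C, 5% CO2. Cells were TCA-fixed, stained with 0.4% SRB and read at 515 nm. Percent growth used time-zero, control and test absorbances.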

MDA-MB-468 = test: Cytotoxicity against human MDA-MB-468 cells assessed as cell growth at 10 uM; conditions: read-out: Activity
Method in brief: (§2)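 NCI-60 screen: cells grown in RPMI 1640 with 5% FBS and 2 mM L-glutamine, plated at 5000–40,000 cells/well according to doubling time, and preincubated 24 h at 37 °C, 5% CO2. The single 10 µM dose (DMSO stock) was added, then incubated 48 h. Cells were TCA-fixed and stained with 0.4% SRB, read at 515 nm, and growth % calculated against time-zero and control plates.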

M14 = test: Cytotoxicity against human M14 cells assessed as cell growth at 10 uM; conditions: read-out: Activity; method in brief: as §2
[2] = Cytotoxicity against human RPMI8266 cells assessed as cell growth at 0.01 uM after 48 hrs by sulforhodamine B assay; conditions: read-out: Activity
SN12C [3] = test: Cytotoxicity against human SN12C cells assessed as cell growth at 0.001 uM after 48 hrs by sulforhodamine B assay; conditions: read-out: Activity
SF-268 = test: Cytotoxicity against human SF268 cells assessed as cell growth at 1 uM after 48 hrs by sulforhodamine B assay; conditions: SF-268, 48 h, read-out: Activity
OVCAR-4 [4] = test: Cytotoxicity against human OVCAR4 cells assessed as cell growth at 0.001 uM after 48 hrs by sulforhodamine B assay; conditions: OVCAR-4, 48 h, read-out: Activity
NCI-H522 = test: Cytotoxicity against human NCI-H522 cells assessed as cell growth at 0.001 uM after 48 hrs by sulforhodamine B assay; conditions: NCI-H522, 48 h, read-out: Activity
786-0 [5] = test: Cytotoxicity against human 786-0 cells assessed as cell growth at 0.001 uM after 48 hrs by sulforhodamine B assay; conditions: 786-0, 48 h, read-out: Activity; method in brief: as §1
EKVX [6] = test: Growth inhibition of human EKVX cells after 48 hrs by sulforhodamine B assay
Method in brief: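 NCI five-dose SRB assay in RPMI 1640 with 5% FBS and 2 mM L-glutamine. Cells were preincubated 24 h, then exposed 48 h at 37 °C to five concentrations (10-fold or half-log serial dilutions from DMSO stocks). TCA fixation, SRB staining, and absorbance at 515 nm followed. IC50 was taken where [(Ti−Tz)/(C−Tz)]×100 = 50, with Tz as time-zero cell density.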

[7] = Cytotoxicity against human RPMI8266 cells assessed as cell growth at 100 nM after 48 hrs by sulforhodamine B assay; conditions: read-out: Activity
OVCAR-4 [8] = test: Cytotoxicity against human OVCAR4 cells assessed as cell growth at 100 nM after 48 hrs by sulforhodamine B assay; conditions: OVCAR-4, 48 h, read-out: Activity
CAKI-1 [9] = test: Cytotoxicity against human Caki1 cells assessed as cell growth at 0.001 uM after 48 hrs by sulforhodamine B assay; conditions: CAKI-1, 48 h, read-out: Activity
SN12C [10] = test: Cytotoxicity against human SN12C cells assessed as cell growth at 10 uM after 48 hrs by sulforhodamine B assay; conditions: read-out: Activity
DU-145 [11] = test: Cytotoxicity against human DU145 cells assessed as cell growth at 100 nM after 48 hrs by sulforhodamine B assay; conditions: DU-145, 48 h, read-out: Activity
HCC 2998 = test: Cytotoxicity against human HCC2998 cells assessed as cell growth at 0.001 uM after 48 hrs by sulforhodamine B assay; conditions: HCC 2998, 48 h, read-out: Activity
TK-10 = test: Cytotoxicity against human TK10 cells assessed as cell growth at 0.001 uM after 48 hrs by sulforhodamine B assay; conditions: TK-10, 48 h, read-out: Activity
LOX IMVI = test: Cytotoxicity against human LOXIMVI cells assessed as cell growth at 100 nM after 48 hrs by sulforhodamine B assay; conditions: read-out: Activity
EKVX [12] = test: Cytotoxicity against human EKVX cells assessed as cell growth at 100 nM after 48 hrs by sulforhodamine B assay; conditions: read-out: Activity
SF-539 = test: Cytotoxicity against human SF539 cells assessed as cell growth at 100 nM after 48 hrs by sulforhodamine B assay; conditions: SF-539, 48 h, read-out: Activity
OVCAR-3 [13] = test: Cytotoxicity against human OVCAR-3 cells assessed as cell growth at 0.001 uM after 48 hrs by sulforhodamine B assay; conditions: OVCAR-3, 48 h, read-out: Activity
DU-145 [14] = test: Cytotoxicity against human DU145 cells assessed as cell growth at 1 uM after 48 hrs by sulforhodamine B assay; conditions: DU-145, 48 h, read-out: Activity
SK-MEL-5 = test: Cytotoxicity against human SK-MEL-5 cells assessed as cell growth at 10 uM after 48 hrs by sulforhodamine B assay; conditions: SK-MEL-5, 48 h, read-out: Activity
MDA-MB-231 = test: Growth inhibition of human MDA-MB-231 cells after 48 hrs by sulforhodamine B assay; conditions: MDA-MB-231, 48 h
Method in brief: (§3)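 NCI 60-cell screen, five-dose mode. Cells grown in RPMI 1640 with 5% FBS and 2 mM L-glutamine and plated at 5000-40,000 cells/well according to doubling time. After 24 h preincubation, a Tz plate was TCA-fixed. Five concentrations (10-fold or 1/2 log dilutions) were applied for 48 h at 37 °C. SRB staining read at 515 nm. IC50 taken from [(Ti-Tz)/(C-Tz)]×100 = 50.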

HOP-92 = test: Cytotoxicity against human HOP92 cells assessed as cell growth at 0.01 uM after 48 hrs by sulforhodamine B assay; conditions: HOP-92, 48 h, read-out: Activity
OVCAR-3 [15] = test: Growth inhibition of human OVCAR-3 cells after 48 hrs by sulforhodamine B assay; conditions: OVCAR-3, 48 h; method in brief: as §3
U-251 = test: Cytotoxicity against human U251 cells assessed as cell growth at 10 uM; conditions: read-out: Activity; method in brief: as §2
COLO 205 = test: Cytotoxicity against human COLO205 cells assessed as cell growth at 1 uM after 48 hrs by sulforhodamine B assay; conditions: COLO 205, 48 h, read-out: Activity; method in brief: as §1
SK-MEL-2 = test: Cytotoxicity against human SK-MEL-2 cells assessed as cell growth at 10 uM; conditions: read-out: Activity; method in brief: as §2
UACC-62 = test: Cytotoxicity against human UACC62 cells assessed as cell growth at 10 uM; conditions: read-out: Activity; method in brief: as §2
KM12 = test: Cytotoxicity against human KM12 cells assessed as cell growth at 1 uM after 48 hrs by sulforhodamine B assay; conditions: KM12, 48 h, read-out: Activity
CAKI-1 [16] = test: Cytotoxicity against human Caki1 cells assessed as cell growth at 0.01 uM after 48 hrs by sulforhodamine B assay; conditions: CAKI-1, 48 h, read-out: Activity
[17] = read-out: LC50 (the source's name)

SMILES: COc1cc(C)cc(-c2c(-c3ccnc(-c4ccc(N(C)C)cc4)c3)cnn2CC#N)c1
- growth at 0.1 µM (786-0 [1]): 6%
- growth at 10 µM (MDA-MB-468): -23.1%
- growth at 10 µM (M14): -17.5%
- growth at 0.01 µM [2]: 78%
- growth at 0.001 µM (SN12C [3]): 97%
- growth at 1 µM (SF-268): 24%
- growth at 0.001 µM (OVCAR-4 [4]): 92%
- growth at 0.001 µM (NCI-H522): 96%
- growth at 0.001 µM (786-0 [5]): 95%
- GI50 (EKVX [6]): 290 nM
- TGI (EKVX [6]): > 100000 nM
- CC50 (EKVX [6]; [17]): > 100000 nM
- growth at 0.1 µM [7]: 13%
- growth at 0.1 µM (OVCAR-4 [8]): 33%
- growth at 0.001 µM (CAKI-1 [9]): 124%
- growth at 10 µM (SN12C [10]): 16%
- growth at 0.1 µM (DU-145 [11]): -51%
- growth at 0.001 µM (HCC 2998): 96%
- growth at 0.001 µM (TK-10): 99%
- growth at 0.1 µM (LOX IMVI): 19%
- growth at 0.1 µM (EKVX [12]): 14%
- growth at 0.1 µM (SF-539): -29%
- growth at 0.001 µM (OVCAR-3 [13]): 98%
- growth at 1 µM (DU-145 [14]): -47%
- growth at 10 µM (SK-MEL-5): -39%
- GI50 (MDA-MB-231): 256 nM
- LC50 (MDA-MB-231): > 100000 nM
- growth at 0.01 µM (HOP-92): -9%
- GI50 (OVCAR-3 [15]): 30 nM
- CC50 (OVCAR-3 [15]; [17]): > 100000 nM
- growth at 10 µM (U-251): 11.2%
- growth at 1 µM (COLO 205): 3%
- growth at 10 µM (SK-MEL-2): 49.3%
- growth at 10 µM (UACC-62): 20.3%
- growth at 1 µM (KM12): -43%
- growth at 0.01 µM (CAKI-1 [16]): -6%
